Source: ChEMBL document CHEMBL1123031, “Adriamycin analogues. rationale, synthesis, and preliminary antitumor evaluation of highly active DNA-nonbinding N-(trifluoroacetyl)adriamycin 14-O-hemiester derivatives” (1985)
pIC50: −log10 of the molar value.

Assays:
Format in all cases: functional
Mus musculus [1] = experiment: In vivo antitumor efficacy expressed as number survivors in 60-days out of 7 male mice at dose 70 mg/kg; Value represented as = 1/7
CCRF-CEM = experiment: In vitro inhibitory activity against CCRF-CEM cell growth in culture, after 48-h incubation.; conditions: Homo sapiens, read-out: ID50 (the source's name)
In short: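 Human lymphoblastic leukemia CCRF-CEM cells grown in culture with drug for 48 h. ID50 is the drug concentration that inhibits culture growth by 50% relative to untreated controls, reported in μM.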

Mus musculus [2] = experiment: In vivo percent increase in life span relative to untreated controls in B6D2F1/J male mice at dose 50 mg/kg
Mus musculus [3] = experiment: In vivo percent increase in life span relative to untreated controls in B6D2F1/J male mice at dose 60 mg/kg
Mus musculus [4] = experiment: In vivo percent increase in life span relative to untreated controls in B6D2F1/J male mice at dose 40 mg/kg
Mus musculus [5] = experiment: In vivo antitumor efficacy expressed as number survivors in 60-days out of 7 male mice at dose 60 mg/kg; Value represented as = 1/7
Mus musculus [6] = experiment: In vivo antitumor efficacy expressed as number survivors in 60-days out of 7 male mice at dose 40 mg/kg; Value represented as = 0/7
Mus musculus [7] = experiment: In vivo antitumor efficacy expressed as number survivors in 60-days out of 7 male mice at dose 50 mg/kg; Value represented as = 0/7
Mus musculus [8] = experiment: In vivo percent increase in life span relative to untreated controls in B6D2F1/J male mice at dose 70 mg/kg
Mus musculus [9] = experiment: In vivo antitumor efficacy expressed as number survivors in 60-days out of 7 male mice at dose 40 mg/kg; Value represented as = 6/7
Mus musculus [10] = experiment: In vivo antitumor efficacy expressed as number survivors in 60-days out of 7 male mice at dose 70 mg/kg; Value represented as = 7/7
Mus musculus [11] = experiment: In vivo antitumor efficacy expressed as number survivors in 60-days out of 7 male mice at dose 50 mg/kg; Value represented as = 5/7
Mus musculus [12] = experiment: In vivo antitumor efficacy expressed as number survivors in 60-days out of 7 male mice at dose 60 mg/kg; Value represented as = 6/7
Mus musculus [13] = experiment: In vivo antitumor efficacy expressed as number survivors in 60-days out of 7 male mice at dose 70 mg/kg; Value represented as = 4/7
Mus musculus [14] = experiment: In vivo percent increase in life span relative to untreated controls in B6D2F1/J male mice at dose 30 mg/kg
Mus musculus [15] = experiment: In vivo antitumor efficacy expressed as number survivors in 60-days out of 7 male mice at dose 60 mg/kg; Value represented as = 4/7
Mus musculus [16] = experiment: In vivo antitumor efficacy expressed as number survivors in 60-days out of 7 male mice at dose 30 mg/kg; Value represented as = 0/7
Mus musculus [17] = experiment: In vivo antitumor efficacy expressed as number survivors in 60-days out of 7 male mice at dose 40 mg/kg; Value represented as = 1/7
Mus musculus [18] = experiment: In vivo antitumor efficacy expressed as number survivors in 60-days out of 7 male mice at dose 50 mg/kg; Value represented as = 2/7
Mus musculus [19] = experiment: In vivo antitumor efficacy expressed as number survivors in 60-days out of 7 male mice at dose 40 mg/kg; Value represented as = 3/7
Mus musculus [20] = experiment: In vivo antitumor efficacy expressed as number survivors in 60-days out of 7 male mice at dose 70 mg/kg; Value represented as = 6/7
Mus musculus [21] = experiment: In vivo antitumor efficacy expressed as number survivors in 60-days out of 7 male mice at dose 60 mg/kg; Value represented as = 7/7
Mus musculus [22] = experiment: In vivo antitumor efficacy expressed as number survivors in 60-days out of 7 male mice at dose 50 mg/kg; Value represented as = 1/7
Mus musculus [23] = experiment: In vivo antitumor efficacy expressed as number survivors in 60-days out of 7 male mice at dose 60 mg/kg; Value represented as = 5/7
Mus musculus [24] = experiment: In vivo antitumor efficacy expressed as number survivors in 60-days out of 7 male mice at dose 30 mg/kg; Value represented as = 4/7
Mus musculus [25] = experiment: In vivo percent increase in life span relative to untreated controls in B6D2F1/J male mice at dose 3 mg/kg
Mus musculus [26] = experiment: In vivo percent increase in life span relative to untreated controls in B6D2F1/J male mice at dose 2 mg/kg
Mus musculus [27] = experiment: In vivo antitumor efficacy expressed as number survivors in 60-days out of 7 male mice at dose 4 mg/kg; Value represented as = 0/7
Mus musculus [28] = experiment: In vivo antitumor efficacy expressed as number survivors in 60-days out of 7 male mice at dose 3 mg/kg; Value represented as = 0/7
Mus musculus [29] = experiment: In vivo antitumor efficacy expressed as number survivors in 60-days out of 7 male mice at dose 2 mg/kg; Value represented as = 0/7
Mus musculus [30] = experiment: In vivo antitumor efficacy expressed as number survivors in 60-days out of 7 male mice at dose 5 mg/kg; Value represented as = 0/7
Mus musculus [31] = experiment: In vivo percent increase in life span relative to untreated controls in B6D2F1/J male mice at dose 1 mg/kg
Mus musculus [32] = experiment: In vivo percent increase in life span relative to untreated controls in B6D2F1/J male mice at dose 4 mg/kg
Mus musculus [33] = experiment: In vivo antitumor efficacy expressed as number survivors in 60-days out of 7 male mice at dose 1 mg/kg; Value represented as = 0/7
Mus musculus [34] = experiment: In vivo antitumor efficacy expressed as number survivors in 60-days out of 7 male mice at dose 50 mg/kg; Value represented as = 4/7
Mus musculus [35] = experiment: In vivo antitumor efficacy expressed as number survivors in 60-days out of 7 male mice at dose 20 mg/kg; Value represented as = 3/7
Mus musculus [36] = experiment: In vivo percent increase in life span relative to untreated controls in B6D2F1/J male mice at dose 20 mg/kg
Mus musculus [37] = experiment: In vivo antitumor efficacy expressed as number survivors in 60-days out of 7 male mice at dose 60 mg/kg; Value represented as = 0/7

Compound	pIC50 (CCRF-CEM)	ILS at 50 mg/kg (Mus musculus [2])	ILS at 60 mg/kg (Mus musculus [3])	ILS at 40 mg/kg (Mus musculus [4])	Survivors (Mus musculus [6])	ILS at 70 mg/kg (Mus musculus [8])	Survivors (Mus musculus [11])	ILS at 30 mg/kg (Mus musculus [14])	Survivors (Mus musculus [23])	also measured
COc1cccc2c1C(=O)c1c(O)c3c(c(O)c1C2=O)C[C@@](O)(C(=O)COC(=O)CC(=O)O)C[C@@H]3OC1CC(NC(=O)C(F)(F)F)C(O)C(C)O1 (some centres undefined)	6.48	109%	136%	109%	0	154%				Survivors (Mus musculus [1]): 1; Survivors (Mus musculus [5]): 1; Survivors (Mus musculus [7]): 0
COc1cccc2c1C(=O)c1c(O)c3c(c(O)c1C2=O)C[C@@](O)(C(=O)COC(=O)CCCCC(=O)O)C[C@@H]3OC1CC(NC(=O)C(F)(F)F)C(O)C(C)O1 (some centres undefined)	6.51	> 445%	> 445%	> 445%		> 445%	5			Survivors (Mus musculus [9]): 6; Survivors (Mus musculus [10]): 7; Survivors (Mus musculus [12]): 6
COc1cccc2c1C(=O)c1c(O)c3c(c(O)c1C2=O)C[C@@](O)(C(=O)COC(=O)CCCC(=O)O)C[C@@H]3OC1CC(NC(=O)C(F)(F)F)C(O)C(C)O1 (some centres undefined)	6.55	172%	> 445%	109%		> 445%		81%		Survivors (Mus musculus [13]): 4; Survivors (Mus musculus [15]): 4; Survivors (Mus musculus [16]): 0; Survivors (Mus musculus [17]): 1; Survivors (Mus musculus [18]): 2
COc1cccc2c1C(=O)c1c(O)c3c(c(O)c1C2=O)C[C@@](O)(C(=O)COC(=O)CCCCCC(=O)O)C[C@@H]3OC1CC(NC(=O)C(F)(F)F)C(O)C(C)O1 (some centres undefined)	6.44	136%	> 445%	181%		> 445%				Survivors (Mus musculus [19]): 3; Survivors (Mus musculus [20]): 6; Survivors (Mus musculus [21]): 7; Survivors (Mus musculus [22]): 1
COc1cccc2c1C(=O)c1c(O)c3c(c(O)c1C2=O)C[C@@](O)(C(=O)COC(=O)CCCCCCCC(=O)O)C[C@@H]3OC1CC(NC(=O)C(F)(F)F)C(O)C(C)O1 (some centres undefined)	6.36	> 445%	> 445%	172%		> 445%	5	445%	5	Survivors (Mus musculus [19]): 3; Survivors (Mus musculus [10]): 7; Survivors (Mus musculus [24]): 4
COc1cccc2c1C(=O)c1c(O)c3c(c(O)c1C2=O)C[C@@](O)(C(=O)CO)C[C@@H]3O[C@H]1C[C@H](N)[C@H](O)[C@H](C)O1 [DOXORUBICIN]	7.30									ILS at 3 mg/kg (Mus musculus [25]): 181%; ILS at 2 mg/kg (Mus musculus [26]): 90%; Survivors (Mus musculus [27]): 0; Survivors (Mus musculus [28]): 0; Survivors (Mus musculus [29]): 0; Survivors (Mus musculus [30]): 0; ILS at 1 mg/kg (Mus musculus [31]): 81%; ILS at 4 mg/kg (Mus musculus [32]): 63%; Survivors (Mus musculus [33]): 0
COc1cccc2c1C(=O)c1c(O)c3c(c(O)c1C2=O)C[C@@](O)(C(=O)CO)C[C@@H]3OC1CC(NC(=O)C(F)(F)F)C(O)C(C)O1 (some centres undefined)	6.64									
COc1cccc2c1C(=O)c1c(O)c3c(c(O)c1C2=O)C[C@@](O)(C(=O)COC(=O)CCCCCCCCC(=O)O)C[C@@H]3OC1CC(NC(=O)C(F)(F)F)C(O)C(C)O1 (some centres undefined)	6.30	> 445%	> 445%	109%	0	> 445%			5	Survivors (Mus musculus [34]): 4; Survivors (Mus musculus [20]): 6
CCCCC(=O)OCC(=O)[C@]1(O)Cc2c(O)c3c(c(O)c2[C@@H](OC2CC(NC(=O)C(F)(F)F)C(O)C(C)O2)C1)C(=O)c1c(OC)cccc1C3=O (some centres undefined)	6.62	> 445%	> 445%	> 445%			5	> 445%	5	Survivors (Mus musculus [9]): 6; Survivors (Mus musculus [35]): 3; Survivors (Mus musculus [24]): 4; ILS at 20 mg/kg (Mus musculus [36]): 281%
COc1cccc2c1C(=O)c1c(O)c3c(c(O)c1C2=O)C[C@@](O)(C(=O)COC(=O)CCC(=O)O)C[C@@H]3OC1CC(NC(=O)C(F)(F)F)C(O)C(C)O1 (some centres undefined)	6.52	118%	127%	127%	0	190%				Survivors (Mus musculus [37]): 0; Survivors (Mus musculus [1]): 1; Survivors (Mus musculus [7]): 0
